# Entries after “also recorded” stand apart in the source; their conditions may differ. Where two headings read alike, the source gives them in different places.
# What was measured:
# SIRT1 = target: T1, SIRT1 (Homo sapiens, UniProt Q96EB6); assay: Secondary SIRT1 inhibitory assay; assay type: biochemical; conditions: read-out: SIRT1 IC50 ± SE; second assay system
# T1 sequence (Q96EB6 1-747): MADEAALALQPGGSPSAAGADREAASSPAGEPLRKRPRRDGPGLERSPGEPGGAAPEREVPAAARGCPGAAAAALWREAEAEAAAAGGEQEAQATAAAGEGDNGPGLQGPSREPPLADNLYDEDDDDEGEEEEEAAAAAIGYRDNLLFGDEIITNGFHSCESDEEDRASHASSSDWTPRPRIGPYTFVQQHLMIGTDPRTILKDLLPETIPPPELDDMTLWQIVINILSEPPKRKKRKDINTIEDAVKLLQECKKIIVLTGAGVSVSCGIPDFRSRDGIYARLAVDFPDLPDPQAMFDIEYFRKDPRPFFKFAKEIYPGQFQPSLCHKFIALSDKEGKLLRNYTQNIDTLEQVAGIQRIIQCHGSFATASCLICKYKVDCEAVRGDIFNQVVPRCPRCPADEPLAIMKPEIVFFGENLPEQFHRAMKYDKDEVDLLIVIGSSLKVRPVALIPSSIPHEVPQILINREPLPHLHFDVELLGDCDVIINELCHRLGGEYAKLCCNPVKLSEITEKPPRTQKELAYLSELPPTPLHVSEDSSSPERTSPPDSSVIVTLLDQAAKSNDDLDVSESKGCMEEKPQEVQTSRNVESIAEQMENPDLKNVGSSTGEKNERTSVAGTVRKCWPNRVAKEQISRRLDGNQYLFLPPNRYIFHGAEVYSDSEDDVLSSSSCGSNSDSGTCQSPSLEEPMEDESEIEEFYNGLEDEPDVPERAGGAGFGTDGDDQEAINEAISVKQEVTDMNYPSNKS
# SIRT2 [1] = target: T2, SIRT2 (Homo sapiens, UniProt Q8IXJ6); assay: Secondary SIRT2 inhibitory assay; assay type: biochemical; conditions: second assay system; for IC50: read-out: SIRT2 IC50 ± SE
# T2 sequence (Q8IXJ6 1-389): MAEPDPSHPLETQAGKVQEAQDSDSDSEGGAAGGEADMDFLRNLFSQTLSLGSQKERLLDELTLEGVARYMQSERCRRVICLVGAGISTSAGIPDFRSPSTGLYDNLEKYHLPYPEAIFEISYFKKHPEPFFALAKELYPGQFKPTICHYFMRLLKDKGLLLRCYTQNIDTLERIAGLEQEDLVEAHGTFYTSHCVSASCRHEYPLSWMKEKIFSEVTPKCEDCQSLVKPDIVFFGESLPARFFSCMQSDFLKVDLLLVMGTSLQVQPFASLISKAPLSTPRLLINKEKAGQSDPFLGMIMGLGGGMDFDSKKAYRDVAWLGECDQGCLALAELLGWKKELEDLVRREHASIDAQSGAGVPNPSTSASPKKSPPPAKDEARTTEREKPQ
# Candida albicans = conditions: 100 µg/disk; cited from earlier work
# Artemia salina = conditions: cited from earlier work
# Biomphalaria glabrata = conditions: cited from earlier work
# SIRT2 [2] = target: T2, SIRT2; assay: Initial SIRT2 inhibitory assay; assay type: biochemical
# How it was run: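 Reactions contained 50 µM fluor de Lys substrate, 270 nM SIRT2 and 1 mM NAD, with or without test compound, in Buffer A (25 mM Tris-HCl pH 8.0, 137 mM NaCl, 2.7 mM KCl, 1 mM MgCl2). Blanks lacked NAD. After 2 h at 37°, reactions were stopped with 2.7 mg/mL trypsin in Buffer A and developed for 20 min. Fluorescence was read at ex 360/em 460 nm.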
# sodium channels = assay: Sodium channel blocking assay in neuro-2a cells; assay type: cell-based, mouse
# [3] = tested on: NCI-H460 lung tumor cells; assay: Cytotoxicity assay; assay type: cell-based; conditions: human lung H-460
# How it was run: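 NCI-H460 cells were seeded at 6000 cells/well in 96-well plates and dosed 24 h later. The test compound was dissolved in DMSO and diluted into medium without fetal bovine serum, with DMSO below 0.5% final. Viability was read by MTT reduction.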
# SIRT2 [4] = target: T2, SIRT2; conditions: read-out: IC50 (SIRT2), reported; cited from earlier work
compound,measurement,setting,value
"(5R, 5’S)-tanikolide dimer [Compound 4]",IC50,SIRT1,28.8 ± 4.3 µM
same,IC50,SIRT2 [1],2.4 ± 0.2 µM
same,fold more potent to the SIRT2 isoform than to SIRT1,SIRT2 [1],approximately 10 fold
"CCCCCCCCCCC[C@]1(CO)CCCC(=O)O1 [Compound 1, Tanikolide]",diameter zone inhibition,Candida albicans,13 mm
same,LC50 brine shrimp,Artemia salina,3.6 µg/mL
same,LC50 snail,Biomphalaria glabrata,9.0 µg/mL
"(5R, 5’R)-tanikolide dimer [Compound 3]",IC50,"SIRT2 [2]; read-out: IC50 against SIRT2, initial assay format",0.176 µM
same,IC50,SIRT1,36.4 ± 8.1 µM
same,IC50,SIRT2 [1]; listed as 5,3.3 ± 0.2 µM
same,fold more potent to the SIRT2 isoform than to SIRT1,SIRT2 [1],approximately 10 fold
same,inhibition in sodium channel blocking assay,sodium channels; at 5.2 µM,54%
same,cytotoxicity to H-460 cell line,[3]; at 10 µM,did not have any activity
"(5S, 5’S)-tanikolide dimer [ent-5]",IC50,SIRT1,34.5 ± 3.5 µM
same,IC50,SIRT2 [1],3.1 ± 0.3 µM
same,fold more potent to the SIRT2 isoform than to SIRT1,SIRT2 [1],approximately 10 fold
"O=c1oc2ccccc2c2oc3cc(O)c(O)cc3c12 [8,9-dihydroxybenzo-[4,5]furo[3,2-c]chromen-6-one]",IC50,SIRT2 [4],45 µM
"CCCCCCCCCCCC(O)(CO)CCCC(=O)O (stereo not shown) [Compound 2, Tanikolide seco acid]",SIRT2 inhibitory activity,SIRT2 [2]; highest concentration tested 50 µM,inactive
same,sodium channel blocking activity,sodium channels; highest concentration tested 10 µM,inactive
same,cytotoxicity to H-460 cell line,[3]; at 9.9 µM,moderately toxic; also recorded: moderate cytotoxicity

# Reference: PMC2736347 (The Journal of organic chemistry, 2009)
